Source: PubChem BioAssay
This is a sample that favours compounds with a hit; in the whole collection about 4.3% have one here.
RBBP9 inh: inhibitors of human serine hydrolase RBBP9. O75884. 220,000 compounds, 0.2% hits. recombinant RBBP9, FP-Rh probe fluorescence polarization. inhibition, % at 7.94 µM;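 active = inhibition above the campaign mean of all tested compounds plus 3 SD, cut at about 14% in these data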;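 also: plate controls were DMSO wells with RBBP9 for no effect and wells lacking RBBP9 protein for full effect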
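Test system – recombinant human RBBP9 · Input – RBBP9 2.5 µM in dispensing solution, pre-mixing · Medium – Tris buffer pH 8.0, NaCl, Pluronic · Schedule – preincubation 30 min plus labeling 45 min at 25 °C · Measured by – fluorescence polarization · Measure – % inhibition · Controls – DMSO and no-protein wells · Replicates – one well per compound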
UBC13 polyUb: human UBC13 polyubiquitination inhibition; 330,000 compounds, 0.47% hits; UBC13 polyubiquitin chain formation, TR-FRET; inhibition, % at 20 µM; P61088; in the data active = inhibition above about 45%, passing the limit was not always enough; inconclusive = no clear call, values can overlap the other calls
Rin1-Abl PPI inh: blocks binding of human Rin1 to Abl | P00519+Q13671 | TR-FRET Rin1/Abl binding, biochemical | inhibition, % at 7.35 µM | 360,000 compounds, 0.4% hits; in the data active = inhibition above about 5%, passing the limit was not always enough
ALR inh: human ALR oxidase inhibition via reduced H2O2; AID 485317; purified ALR, DTT oxidation, H2O2 HRP-luminol luminescence; inhibition, % (test concentration not listed); 290,000 compounds, 3.8% hits;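 active = mean replicate inhibition above about 79%, with every replicate also reaching it, limit read from the data; inconclusive = only one of the two criteria met; inactive = mean below limit and not every replicate reaching it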
PREPL inhibitor: human PREPL enzyme inhibition. inhibition, % at 5.96 µM. recombinant PREPL, fluorescence polarization activity-based probe. Q4J6C6. 320,000 compounds, 0.68% hits; in the data active = inhibition above about 43%;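 also: 0% = enzyme with DMSO and 100% = wells lacking enzyme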
Target sequence (Q4J6C6 whole entry, looked up): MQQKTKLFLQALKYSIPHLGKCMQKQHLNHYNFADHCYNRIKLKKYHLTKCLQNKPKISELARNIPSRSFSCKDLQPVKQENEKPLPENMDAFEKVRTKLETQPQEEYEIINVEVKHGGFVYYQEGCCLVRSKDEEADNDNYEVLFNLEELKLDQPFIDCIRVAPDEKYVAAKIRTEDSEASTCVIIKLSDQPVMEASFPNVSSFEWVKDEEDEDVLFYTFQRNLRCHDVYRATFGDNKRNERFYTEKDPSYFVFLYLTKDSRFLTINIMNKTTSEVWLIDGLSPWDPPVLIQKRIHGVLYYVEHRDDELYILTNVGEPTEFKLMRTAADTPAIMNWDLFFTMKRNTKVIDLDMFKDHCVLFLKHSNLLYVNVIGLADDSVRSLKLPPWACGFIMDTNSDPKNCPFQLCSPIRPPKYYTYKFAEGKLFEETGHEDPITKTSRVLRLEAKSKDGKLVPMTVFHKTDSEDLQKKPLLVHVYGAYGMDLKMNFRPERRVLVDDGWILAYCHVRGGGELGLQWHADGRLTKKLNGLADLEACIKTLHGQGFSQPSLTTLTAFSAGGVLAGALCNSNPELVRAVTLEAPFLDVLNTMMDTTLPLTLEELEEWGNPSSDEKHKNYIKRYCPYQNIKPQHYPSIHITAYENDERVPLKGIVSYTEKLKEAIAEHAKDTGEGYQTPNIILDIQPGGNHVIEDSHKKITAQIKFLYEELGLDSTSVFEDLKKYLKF
SUMO HTRF inh: inhibitors of human SUMOylation (UBC9); P63279; HTRF SUMOylation assay, SAE1/SAE2 + UBC9, in vitro; inhibition, % at 35 µM; 290,000 compounds, 0.36% hits; AID 2006; in the data active = inhibition above about 50%, passing the limit was not always enough; inconclusive = no clear call, values can overlap the other calls
Casp3 UBC13 ctr: counter-screen for UBC13 inhibitors: human caspase-3 inhibition | shares compounds with UBC13 polyUb | Recombinant caspase-3, Caspase-Glo 3/7 luminescence, 60 min | inhibition, % at 20 µM | 1,400 compounds, 4% hits;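 active = mean inhibition across replicates above about 26%, limit read from the data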;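 also: plate controls were DMSO with caspase-3 for no effect and DMSO wells lacking enzyme for full effect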
UBC13 confirm: human UBC13 polyubiquitin inhibition, confirmed; 1,400 compounds, 68% hits; shares compounds with UBC13 polyUb; AID 488859; UBC13 polyubiquitination, TR-FRET, biochemical; inhibition, % at 10 µM; in the data active = inhibition above about 45%; inconclusive = no clear call, values can overlap the other calls
Active calls of the source: *; ? = inconclusive; nt = no result shown.

SMILES	RBBP9 inh	UBC13 polyUb	Rin1-Abl PPI inh	ALR inh	PREPL inhibitor	SUMO HTRF inh	Casp3 UBC13 ctr	UBC13 confirm
CNC[C@@H](CC1CCCCC1)NC[C@H](CC(C)C)NCCc1cccc(C(F)(F)F)c1	nt	92*	4	-25	10	8	-1	80*
Cc1cc2nc(-c3ccc(SCC(=O)N4CCOCC4)nc3)[nH]c2cc1C	-9	-2	-4	?	20	13	nt	nt
Cc1oc(-c2ccccc2F)nc1CSCC(=O)NC1CC1	nt	-2	-4	-29	3	13	nt	nt
Cn1c(=O)c2c(nc(CN3CCN(c4ccccc4)CC3)n2Cc2ccccc2Cl)n(C)c1=O	-7	nt	1	nt	nt	-4	nt	nt
CC(C)Cn1cc(C(=O)NC2CCN(Cc3ccccc3)CC2)c2c3ccccc3n(C)c2c1=O	-1	68*	nt	-33	20	-15	-2	45
CCOC(=O)c1c(NC(=O)C(NCCN(C)C)c2ccccc2)sc2c1CCCC2 (centres undefined)	nt	48*	-1	1	30	19	-3	88*
CCc1ccc(N(C(=O)c2snc(C(N)=O)c2N)C(C(=O)NCC2CCCO2)c2ccco2)cc1 (centres undefined)	nt	61*	-2	30	-5	0	1	59*
Cn1c(N)c(C(=O)N2CCN(c3ccccc3)CC2)c(=O)n(C)c1=O	nt	nt	1	nt	nt	nt	nt	nt
Fc1c(CSC(=S)N2CCOCC2)cccc1CSC(=S)N1CCOCC1	-2	-4	-1	-11	10	2	nt	nt
O=C1OCCN1C(=O)[C@H]1[C@H](c2ccc(Cl)cc2)C(c2cccc(Cl)c2)=NN1c1ccccc1	-9	50*	0	nt	4	17	-2	?
O=C(NCc1ccco1)/C(=C\c1ccco1)NC(=O)c1ccco1	-17	2	-1	nt	16	2	nt	nt
c1ccc(C2(CN3CCNC[C@@H]3CC3CCCCC3)CC2)cc1	nt	28	2	-2	6	nt	nt	nt
CN1CCCCC1CCN1c2ccccc2Sc2ccc(S(C)=O)cc21 (centres undefined)	-3	0	-5	nt	39	26	nt	nt
C#CCOCCOCCOCCNc1nc(N2CCN(C(=O)CCCCCCCCCCNC(=O)[C@@H](CCC(=O)O)n3cc(CCCCCN)nn3)CC2)nc(N2CCN(C(=O)CCCCCCCCCCNC(=O)[C@H]([C@@H](C)CC)n3cc(CCCCCN)nn3)CC2)n1	nt	114*	-1	4	30	nt	-2	104*
COCCNC(=O)c1ccc(N2CC3CC(C2)c2cccc(=O)n2C3)c(NC(=O)c2ccc(Br)o2)c1 (centres undefined)	nt	-8	3	8	5	7	nt	nt
COc1ccc(Cl)cc1Nc1nc(NCCO)nc(N2CCCC2)n1	-9	8	-2	0	12	18	nt	nt
CC(C)Oc1ccc(Cl)cc1Nc1nc(NCCO)nc(N2CCCC2)n1	nt	60*	2	3	10	nt	8	34
NC1=NC[C@H](Cc2ccccc2)N1CCc1cc(C(F)(F)F)cc(C(F)(F)F)c1	nt	80*	3	-66	12	20	-10	45*
O=C(NCc1ccc2c(c1)OCO2)c1ccc(CS(=O)Cc2ccc(Cl)cc2)o1 (centres undefined)	nt	-13	0	-3	-3	-4	nt	nt
COc1ccc2nc(C)cc(N/N=C/c3ccc(F)cc3)c2c1	nt	97*	-6	-2	23	-14	-1	113*
C=CCNC(=O)c1onc(CSc2ccc(F)cc2)c1C(=O)NCCOC	2	2	2	2	2	22	nt	nt
CCOc1ccc(N(CC(=O)Nc2ccc(C)c(Cl)c2)S(C)(=O)=O)cc1	nt	0	1	-3	-44	-5	nt	nt
COc1ccc(C(=O)N/C(=C/c2ccccc2F)C(=O)NCCN2CCOCC2)cc1OC	nt	-9	2	10	-1	14	nt	nt
COC(=O)[C@]1(C)N[C@H](CN(C)C(=O)Nc2ccc(C(F)(F)F)cc2)[C@@H]2C(=O)N(C)C(=O)[C@@H]21	nt	-8	2	-4	6	nt	nt	nt
COc1ccc(C(=O)OCC(=O)NC2CCCCCC2)cc1OC	nt	66*	3	-5	6	nt	1	5
SMILES	RBBP9 inh	UBC13 polyUb	Rin1-Abl PPI inh	ALR inh	PREPL inhibitor	SUMO HTRF inh	Casp3 UBC13 ctr	UBC13 confirm
C=CCOc1c(Cl)cc(CNc2nccs2)cc1OC	-2	3	-3	9	-3	-13	nt	nt
COc1cc(OC)cc(C(=O)Nc2nc3ccc(S(C)(=O)=O)cc3s2)c1	-3	-2	-4	5	14	14	nt	nt
COc1ccc(S(=O)(=O)N2CCOC2CNC(=O)C(=O)NCCCN2CCOCC2)cc1 (centres undefined)	nt	6	2	-12	0	2	nt	nt
CCn1c(=O)c2cc(C(=O)NCCN(C)C)sc2c2ccccc21	nt	46*	-6	nt	-1	20	-1	35
CC(=O)OCC1(C)CN(c2ccccc2)N(C(C)=O)C1=O (centres undefined)	-1	-8	-2	57	10	2	nt	nt
COc1ccc(N2CCN(C(=O)c3nc4nc(C)cc(C)n4n3)CC2)cc1	-9	-12	2	42	13	16	nt	nt
Clc1ccccc1C1Nc2cccc3cccc(c23)N1	nt	-26	4	-15	13	43	nt	nt
O=c1c2cc(N3CCOCC3)ccc2[nH]c(=S)n1Cc1ccccc1Cl	0	45*	-1	0	-5	12	-4	?
CCOC(=O)c1nn(-c2ccccc2)c(=O)cc1OCC(=O)Nc1ccccc1OCC	nt	57*	0	-5	-3	nt	-2	?
O=C(COC(=O)CN1C(=O)NC2(CCCC2)C1=O)NCc1ccc(Cl)cc1Cl	nt	2	-2	nt	-3	nt	nt	nt
COc1ccccc1N1CC(C)(C)C(=O)N(C(=O)c2ccc(Cl)cc2)C1=S	-2	5	-1	2	1	-18	nt	nt
CCOc1ccccc1NC(=O)CN1CCC(C(=O)c2ccc(F)cc2)CC1	nt	73*	2	1	11	-28	0	78*
CN(C)c1ccc(CNC23CC4CC(CC(C4)C2)C3)cc1	1	nt	nt	nt	nt	nt	nt	nt
NCCCNCCCCNCCCN	nt	93*	-2	nt	-3	nt	-3	73*
COc1ccc(C[C@@H]2CN3C(=NC[C@@H]3Cc3ccc(O)cc3)N2C[C@H](C)NC(=O)CCC2CCCCC2)cc1	nt	56*	0	-16	7	-29	0	38
CC(C)C[C@H]1CNC(=S)N1C[C@H]1CCCN1C[C@H](CC(C)C)N1C[C@H](Cc2ccc(O)cc2)N(CC2CCCCCC2)C1=S	nt	nt	0	nt	nt	nt	nt	nt
